Data on 13 compounds can be found in ChEMBL document CHEMBL1142511, “[(18)F]-labeled isoindol-1-one and isoindol-1,3-dione derivatives as potential PET imaging agents for detection of beta-amyloid fibrils” (Bioorg Med Chem Lett, 2008).

Each structure is given as a SMILES string.

The assay is described as follows: Displacement of [125I]TZDM from amyloid beta 1 to 42 aggregates. The method in brief:
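Competitive binding against aggregated Aβ1–42 with [125I]TZDM as radioligand. Non-specific binding defined with 2 µM thioflavin T. Incubated 3 h at room temperature. Bound and free radioactivity separated by vacuum filtration through GF/B filters, followed by two washes with 10% EtOH at room temperature. IC50 converted to Ki by the Cheng–Prusoff equation.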
In general terms: Loss of bound radioactivity is the signal in a displacement assay; it reports binding, not function.
Turning to `Nc1ccc(N2Cc3cc(OCCF)ccc3C2=O)cc1`, the Ki was 0.61 nM.
`Nc1ccc(N2C(=O)c3ccc(OCCF)cc3C2=O)cc1` registered an inhibition constant (Ki) of 0.59 nM.
`CN(C)c1ccc(N2C(=O)c3ccc(OCCF)cc3C2=O)cc1` registered a Ki of 0.69 nM.
With `Nc1ccc(N2C(=O)c3ccc(OCCCF)cc3C2=O)cc1` the figure was 0.74 nM.
On to `CNc1ccc(N2C(=O)c3ccc(OCCCF)cc3C2=O)cc1`, for which the affinity corresponds to a Ki of 0.78 nM.
Compound `CNc1ccc(N2Cc3cc(OCCF)ccc3C2=O)cc1` registered a Ki of 0.91 nM.
Then `CN(C)c1ccc(N2Cc3cc(OCCF)ccc3C2=O)cc1`, with 0.3 nM; and `Nc1ccc(N2Cc3cc(OCCCF)ccc3C2=O)cc1`, with 0.4 nM.
`CNc1ccc(N2Cc3cc(OCCCF)ccc3C2=O)cc1`: the Ki is 0.51 nM.
`CN(C)c1ccc(N2Cc3cc(OCCCF)ccc3C2=O)cc1`: the affinity, expressed as Ki, was 0.71 nM.
Compound `CN(C)c1ccc(N2C(=O)c3ccc(OCCCF)cc3C2=O)cc1` displayed a Ki of 0.85 nM.
Then `CNc1ccc(N2C(=O)c3ccc(OCCF)cc3C2=O)cc1`, with 0.6 nM; and `CNc1ccc(-c2nc3ccc(O)cc3s2)cc1` [PITTSBURGH COMPOUND B UNLABELLED], with 0.77 nM.

What is called Ki is the dissociation constant of the complex between target and ligand, obtained from inhibition or displacement. A higher Ki goes with lower affinity.
